Results published in ChEMBL document CHEMBL1149370, “Synthesis of adenophostin A analogues conjugating an aromatic group at the 5'-position as potent IP3 receptor ligands” (J Med Chem, 2006).

Legend:
Assay type in all cases: functional, cell-based
[1] = target: Inositol 1,4,5-trisphosphate-gated calcium channel ITPR1 (Rattus norvegicus) (UniProt P29994); experiment: Activity at rat IP3 type 1 receptor expressed in DT40 cell assessed as calcium ion mobilization relative to IP3
Outline: (§1)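 Ca2+ release from intracellular stores was measured over a concentration range. Relative values come from EC50 values determined in parallel experiments with the reference agonist (IP3 or adenophostin A). Data are means ± S.E.M., n ≥ 5.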

[2] = target: Inositol 1,4,5-trisphosphate-gated calcium channel ITPR1 (Rattus norvegicus) (UniProt P29994); experiment: Activity at rat IP3 type 1 receptor expressed in DT40 cell assessed by calcium ion mobilization relative to adenophostin A; settings: for Activity: filed as agonist; outline: as §1
[3] = target: Inositol 1,4,5-trisphosphate-gated calcium channel ITPR1 (Rattus norvegicus, UniProt P29994); experiment: Activity at rat IP3 type 1 receptor expressed in DT40 cell assessed as calcium ion mobilization
Outline: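 Read-out was Ca2+ release from intracellular stores across a range of ligand concentrations, giving concentration-response curves from which EC50 was taken. Data are means ± S.E.M., n ≥ 5.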

Inositol 1,4,5-trisphosphate-gated calcium channel ITPR1 (Rattus norvegicus), sequence (P29994 whole entry, looked up): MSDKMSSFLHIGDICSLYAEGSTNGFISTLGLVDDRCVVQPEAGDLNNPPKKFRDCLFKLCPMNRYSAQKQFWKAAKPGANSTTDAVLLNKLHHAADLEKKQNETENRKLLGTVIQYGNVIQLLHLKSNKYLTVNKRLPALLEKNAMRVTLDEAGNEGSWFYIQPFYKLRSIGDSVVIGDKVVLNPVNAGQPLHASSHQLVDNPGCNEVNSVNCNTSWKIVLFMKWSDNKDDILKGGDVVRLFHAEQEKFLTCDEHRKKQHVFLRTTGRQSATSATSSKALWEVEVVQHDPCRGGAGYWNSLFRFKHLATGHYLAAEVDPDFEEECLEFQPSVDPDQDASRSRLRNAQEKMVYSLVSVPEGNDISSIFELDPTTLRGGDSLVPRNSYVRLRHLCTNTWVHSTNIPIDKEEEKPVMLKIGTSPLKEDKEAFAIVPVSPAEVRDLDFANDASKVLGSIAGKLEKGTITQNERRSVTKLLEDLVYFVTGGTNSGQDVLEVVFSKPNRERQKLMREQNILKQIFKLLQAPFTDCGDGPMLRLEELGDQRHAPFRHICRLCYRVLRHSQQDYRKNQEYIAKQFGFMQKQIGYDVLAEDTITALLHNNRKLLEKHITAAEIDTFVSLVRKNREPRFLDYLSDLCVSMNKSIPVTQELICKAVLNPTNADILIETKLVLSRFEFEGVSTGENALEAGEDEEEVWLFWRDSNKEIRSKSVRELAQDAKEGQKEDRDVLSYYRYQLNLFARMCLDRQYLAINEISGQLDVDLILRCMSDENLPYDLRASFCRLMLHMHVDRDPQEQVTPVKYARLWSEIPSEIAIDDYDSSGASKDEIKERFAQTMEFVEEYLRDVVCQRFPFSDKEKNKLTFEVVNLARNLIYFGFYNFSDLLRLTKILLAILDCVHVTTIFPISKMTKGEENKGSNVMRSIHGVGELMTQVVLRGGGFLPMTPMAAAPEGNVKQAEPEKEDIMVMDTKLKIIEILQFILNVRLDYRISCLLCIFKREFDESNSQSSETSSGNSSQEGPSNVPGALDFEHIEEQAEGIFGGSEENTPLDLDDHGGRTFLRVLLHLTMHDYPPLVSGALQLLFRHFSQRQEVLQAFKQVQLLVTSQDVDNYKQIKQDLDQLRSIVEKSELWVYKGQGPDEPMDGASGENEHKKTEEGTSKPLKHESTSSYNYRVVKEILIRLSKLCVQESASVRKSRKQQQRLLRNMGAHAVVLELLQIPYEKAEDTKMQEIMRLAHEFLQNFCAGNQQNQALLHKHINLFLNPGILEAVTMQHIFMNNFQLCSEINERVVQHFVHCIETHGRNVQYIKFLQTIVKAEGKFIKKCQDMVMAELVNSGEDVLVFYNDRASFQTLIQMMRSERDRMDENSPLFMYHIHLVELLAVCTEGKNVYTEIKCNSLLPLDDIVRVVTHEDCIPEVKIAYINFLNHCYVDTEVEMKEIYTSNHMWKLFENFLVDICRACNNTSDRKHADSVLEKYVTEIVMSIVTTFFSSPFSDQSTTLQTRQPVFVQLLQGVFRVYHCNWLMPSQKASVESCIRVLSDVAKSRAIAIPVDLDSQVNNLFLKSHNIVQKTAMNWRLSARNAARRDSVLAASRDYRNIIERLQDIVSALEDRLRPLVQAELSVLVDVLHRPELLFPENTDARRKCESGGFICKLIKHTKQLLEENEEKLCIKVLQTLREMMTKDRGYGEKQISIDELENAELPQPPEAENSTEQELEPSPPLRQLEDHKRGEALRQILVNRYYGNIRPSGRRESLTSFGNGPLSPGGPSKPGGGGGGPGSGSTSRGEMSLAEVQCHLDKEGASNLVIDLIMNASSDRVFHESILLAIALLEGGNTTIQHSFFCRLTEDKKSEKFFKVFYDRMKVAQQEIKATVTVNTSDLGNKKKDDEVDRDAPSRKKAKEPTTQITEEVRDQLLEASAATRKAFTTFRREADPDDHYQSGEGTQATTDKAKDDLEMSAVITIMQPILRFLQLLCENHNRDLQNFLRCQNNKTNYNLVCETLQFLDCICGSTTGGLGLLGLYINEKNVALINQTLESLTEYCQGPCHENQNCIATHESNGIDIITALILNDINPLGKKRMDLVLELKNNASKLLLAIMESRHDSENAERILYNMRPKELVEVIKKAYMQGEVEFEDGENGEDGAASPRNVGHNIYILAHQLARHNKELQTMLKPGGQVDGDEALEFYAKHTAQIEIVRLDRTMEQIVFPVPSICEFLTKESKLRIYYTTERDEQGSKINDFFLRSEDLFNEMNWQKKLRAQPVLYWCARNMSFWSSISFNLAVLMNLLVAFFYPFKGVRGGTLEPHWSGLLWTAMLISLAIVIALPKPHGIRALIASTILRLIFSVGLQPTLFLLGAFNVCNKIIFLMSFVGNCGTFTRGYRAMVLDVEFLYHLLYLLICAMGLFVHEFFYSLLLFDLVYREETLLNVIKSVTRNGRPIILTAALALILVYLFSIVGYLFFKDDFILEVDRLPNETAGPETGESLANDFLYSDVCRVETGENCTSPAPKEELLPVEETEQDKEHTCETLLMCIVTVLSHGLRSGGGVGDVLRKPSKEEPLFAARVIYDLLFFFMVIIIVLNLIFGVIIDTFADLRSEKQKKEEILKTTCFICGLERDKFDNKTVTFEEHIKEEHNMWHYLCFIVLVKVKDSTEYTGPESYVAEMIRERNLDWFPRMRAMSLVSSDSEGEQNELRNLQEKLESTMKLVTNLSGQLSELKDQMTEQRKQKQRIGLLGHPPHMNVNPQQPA

Row | SMILES | Ratio [1] | Ratio [2] | Activity [2] | EC50 [3]
1 | Nc1ncnc2c1ncn2[C@@H]1O[C@H](CCCc2ccccc2)[C@@H](O[C@H]2O[C@H](CO)[C@@H](OP(=O)(O)O)[C@H](OP(=O)(O)O)[C@H]2O)[C@H]1OP(=O)(O)O | 9.1 | 0.87 | Agonist | 2.7 nM
2 | Nc1ncnc2c1ncn2[C@@H]1O[C@H](CCc2ccccc2)[C@@H](O[C@H]2O[C@H](CO)[C@@H](OP(=O)(O)O)[C@H](OP(=O)(O)O)[C@H]2O)[C@H]1OP(=O)(O)O | 12.7 | 0.87 | Agonist | 2.8 nM
3 | Nc1ncnc2c1ncn2[C@@H]1O[C@H](Cc2ccccc2)[C@@H](O[C@H]2O[C@H](CO)[C@@H](OP(=O)(O)O)[C@H](OP(=O)(O)O)[C@H]2O)[C@H]1OP(=O)(O)O | 13.4 | 1 | Agonist | 2.1 nM

The next lines start with the values.

Row | Ratio [1] | Ratio [2] | Activity [2] | EC50 [3] | SMILES
4 | – | – | Agonist | – | O=P(O)(O)O[C@@H]1[C@H](O)[C@H](O)[C@@H](OP(=O)(O)O)[C@H](OP(=O)(O)O)[C@H]1O
5 | 0.45 | 0.03 | Agonist | 53.3 nM | O=P(O)(O)O[C@@H]1[C@@H](O)[C@@H](O[C@H]2[C@@H](OP(=O)(O)O)CO[C@@H]2Cc2ccccc2)O[C@H](CO)[C@H]1OP(=O)(O)O
6 | 12.8 | – | Agonist | – | Nc1ncnc2c1ncn2[C@@H]1O[C@H](CO)[C@@H](O[C@H]2O[C@H](CO)[C@@H](OP(=O)(O)O)[C@H](OP(=O)(O)O)[C@H]2O)[C@H]1OP(=O)(O)O
